Assay results of several laboratories.
JAK2: Tyrosine-protein kinase JAK2 (JAK2, Homo sapiens, UniProt O60674)
JAK2 JH1: Tyrosine-protein kinase JAK2, JH1 (JAK2, Homo sapiens, UniProt O60674)

Compound	target	effect on	mode	technique	tested at	quantity	value
Cc1ccc(NC(=O)c2ccc(CN3CCN(C)CC3)cc2)cc1Nc1nc(-c2cccnc2)cs1	JAK2	cell-free assay			0.5 µM	remaining signal	96.3%
O=C(CSc1nc2nccnc2c(=O)n1CCc1ccccc1)Nc1nccs1	JAK2	enzyme activity	inhibitor		10 µM	inhibition	-4%
CO[C@@H](C)c1c(Nc2ccc([C@@H](N(C)C(=O)C3CCS(=O)(=O)CC3)C(F)(F)F)cc2)cnc2cc(Cl)nn12	JAK2 JH1	cell-free assay		competition with immobilised ligand	1 µM	remaining binding	98%
FC(F)c1nc2ccccc2n1-c1nc(N2CCOCC2)nc(N2CCOCC2)n1	JAK2	enzyme activity	inhibitor		10 µM	remaining activity	79%
CC/C(=N\NC(=O)NCc1cccc(O)c1)c1ccc(O)c(C)c1O	JAK2	enzyme activity	inhibitor		0.1 µM	inhibition	1%
FC(F)(F)Oc1cccc(-c2cnc3ccc(-c4ccncc4)nn23)c1	JAK2	enzyme activity	inhibitor	radiometric	1 µM	activity vs control	74%
CNC(=O)c1cc(Oc2ccc(NC(=O)Nc3ccc(Cl)c(C(F)(F)F)c3)cc2)ccn1	JAK2	cell-free assay			0.5 µM	remaining signal	98.2%
O=C(NCCCC1CCCCC1)c1ccc(CNC(=O)c2cnn(-c3ccccc3)c2C(F)(F)F)cc1	JAK2 JH1	cell-free assay		competition with immobilised ligand	0.1 µM	remaining binding	100%
CCCS(=O)(=O)Nc1ccc(F)c(C(=O)c2c[nH]c3ncc(-c4ccc(Cl)cc4)cc23)c1F	JAK2	enzyme activity	inhibitor		1 µM	inhibition	< 10%
CC(=O)N1CCC(c2ccc(C(=O)NC(=N)N)cc2C(F)(F)F)CC1	JAK2 JH1	cell-free assay		competition with immobilised ligand	1 µM	remaining binding	100%
Cc1ccc(NC(=O)c2ccc(C)c(C(F)(F)F)c2)cc1C#Cc1nn(C2CCC(O)CC2)c2ncnc(N)c12 (stereo not drawn)	JAK2	cell-free assay			10 µM	remaining signal	64%
O=C(NCCCNc1nc(Nc2cccc(NC(=O)N3CCCC3)c2)ncc1C1CC1)C1CCC1	JAK2	enzyme activity	inhibitor	radiometric	1 µM	remaining activity	68%
COc1cc2ncnc(Nc3ccc(Oc4ccccc4)cc3C)c2cc1OC	Tyrosine-protein kinase JAK2, JH1 (JAK2, Homo sapiens, UniProt O60674, V617F)	enzyme activity	inhibitor		1 µM	inhibition	-11%
CN(c1nccc(-c2cnn3ncccc23)n1)C1CC1	JAK2 JH1	cell-free assay			1 µM	remaining signal	100%
COCCOc1nc(-c2ccc(Cl)nc2)nc2c1CN(C(=O)c1ncn3ccccc13)CC2	JAK2 JH1	cell-free assay		competition with immobilised ligand	0.1 µM	remaining binding	100%
C[C@@H]1CCN(c2nccc(-c3cnn4ncccc34)n2)C1	JAK2 JH1	cell-free assay			1 µM	remaining signal	90%
Nc1nc(Nc2ccc(S(N)(=O)=O)cc2)nn1C(=O)c1c(F)cccc1F	JAK2	cell-free assay			0.5 µM	remaining signal	19.2%

Compound	target	effect on	mode	technique	tested at	quantity	value
Cc1ccc(C(=O)NCc2ccsc2)cc1C#Cc1cn(C(C)C)c2ncnc(N)c12	JAK2	enzyme activity	inhibitor		1 µM	activity vs control	100%
Cc1nn(CC(F)(F)F)cc1Nc1ncc(C2CC2)c(NCCCNC(=O)C2CCC2)n1	JAK2	enzyme activity	inhibitor	radiometric	1 µM	remaining activity	99%
Cc1cc(NC(=O)c2cccc3cc(-c4cccc5[nH]nc(N)c45)ccc23)ccc1F	JAK2	enzyme activity	inhibitor		0.1 µM	activity vs control	78%
Cc1nc(N2CC[C@@H](O)C2)ncc1-c1cc(C(F)(F)F)cc2[nH]ncc12	JAK2 JH1	binding		competition with immobilised ligand	1 µM	remaining binding	61%
COc1cc2ncnc(Nc3ccc(Oc4ccccc4)c(C)c3C)c2cc1OC	JAK2 JH1	enzyme activity	inhibitor		1 µM	inhibition	-2%
CCN(CC)CCNC(=O)c1c(C)[nH]c(/C=C2\C(=O)Nc3ccc(F)cc32)c1C	JAK2	cell-free assay			0.5 µM	remaining signal	88.8%
O=C(NCCCNc1nc(Nc2cccc(NC(=O)N3CCCC3)c2)ncc1I)c1cccs1	JAK2	enzyme activity	inhibitor	radiometric	1 µM	remaining activity	6%
CCS(=O)(=O)c1cc2cc(C[C@](O)(CC(C)(C)c3ccc(F)cc3C(N)=O)C(F)(F)F)[nH]c2cn1	JAK2 JH1	cell-free assay		competition with immobilised ligand	1 µM	remaining binding	53%
Cc1nn(CC(F)(F)F)cc1Nc1nccc(NCCc2cnc[nH]2)n1	JAK2	enzyme activity	inhibitor	radiometric	1 µM	remaining activity	89%
COc1cccc(CNC(=O)c2nc3scc(COCc4ccc(C(=O)O)cc4)c3c(=O)[nH]2)c1	JAK2 JH1	cell-free assay		competition with immobilised ligand	1 µM	remaining binding	100%
Cc1nn(CC(F)(F)F)cc1Nc1ncc(C2CC2)c(NCCc2c[nH]cn2)n1	JAK2	enzyme activity	inhibitor	radiometric	1 µM	remaining activity	123%
C[C@H](NC(=O)c1cnc2n1[C@](C)(Cc1ccc(C#N)cc1)C(=O)N2c1cc(Cl)c(F)c(Cl)c1)C(=O)NC1(c2ccccn2)CC1	JAK2 JH1	cell-free assay		competition with immobilised ligand	1 µM	remaining binding	100%
Cc1nn(CC(F)(F)F)cc1Nc1ncc(Br)c(NCCc2cnc[nH]2)n1	JAK2	enzyme activity	inhibitor	radiometric	1 µM	remaining activity	106%
Cc1ccc(Nc2nccc(N(C)c3ccc4c(C)n(C)nc4c3)n2)cc1S(N)(=O)=O	JAK2	enzyme activity	inhibitor		10 µM	inhibition	36%
Cc1nn(CC(F)(F)F)cc1Nc1nccc(NCCCNC(=O)C2CCC2)n1	JAK2	enzyme activity	inhibitor	radiometric	1 µM	remaining activity	114%
CCOc1cc(-c2nncn2C)ccc1Nc1ncc2cc(C)nc(NCC(C)(C)C)c2n1	JAK2	enzyme activity	inhibitor	FRET	1 µM	inhibition	< 15%
